From ChEMBL document CHEMBL4513216, “Probing the Open Global Health Chemical Diversity Library for Multistage-Active Starting Points for Next-Generation Antimalarials” (ACS Infect Dis, 2020)

Experiment: Toxicity liver stage against HepG2, at 10uM
Type: cell-based
Design: test concentration 10 uM, cell line HepG2-A16-CD81EGFP
Conditions: human, HepG2-A16-CD81EGFP cells; read-out: INHIBITION
Procedure, shortened: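 Uninfected HepG2-A16-CD81EGFP cells, 3 × 10^3 per well, 1536-well, plated on prespotted compound at 10 μM final, parasite-free screening media added to match infected plates; puromycin 10 μM positive, DMSO 0.5% negative; run in parallel with 48 h PbLuc assay at 37 °C, 5% CO2; viability by CellTiter-Glo luminescence, normalized to controls.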

Structure (SMILES)	cytotoxicity at 10 µM [%]
COCCN1CCN(C(=O)C[C@@H]2C[C@@H](C(C)C)[C@H](CO)C=C2C)CC1	4.82
COCC(=O)NC[C@H]1C[C@@H]2CCN1C[C@@H]2CN(C)c1ccccc1	-2.17
COc1ccccc1NC(=O)N1CCCC1c1ccco1 (stereo not drawn)	-4.78
Cn1ccc2c(C(=O)N3CC[C@@]4(O)CCCC[C@H]4C3)cccc21	-42.9
Cc1cc2c(N)nc(=O)n(CC(=O)Nc3ccccc3)c2s1	1.54
Cc1ccc(S(=O)(=O)Nc2c(C)nc(N3CCCC3)nc2C)cc1	-0.243
CN1[C@@H](C(=O)NCC2CC2)C[C@@H]2CN(Cc3ccoc3)C[C@@H]21	3.88
O=C(CCc1nc2cccnc2[nH]1)Nc1cccnc1	2.92
Cc1cc(C(=O)N2C[C@@H]3COC[C@]3(COCc3cccnc3)C2)no1	-16.1
OC(CN1CCOCC1)c1ccc(Br)cc1 (stereo not drawn)	-6.58
CCS(=O)(=O)Nc1cnn(Cc2cccc(Cl)c2)c1	-11.5
CCCN1CCC(NC(=O)c2csc(C)c2-c2ccc(C)cc2)CC1	-4.14
CCCc1noc(C2CCCCN2C(=O)CCc2cnn(C)c2)n1 (stereo not drawn)	-1.89
CCOC(=O)C1CCCN(c2nccc(-n3nc(C)cc3C)n2)C1 (stereo not drawn)	-11
CCn1ncc(Cl)c1CN(C)C(=O)CCn1ncc(Br)c1C	2.93
CCOCc1cccc(S(=O)(=O)N2CCSCC2)c1	1.26
COc1ccc(CC(=O)N2CCN(Cc3ccco3)C[C@@H]2C)cc1	1.42
CC(C)N1CCN(C)CC(Cc2cc(N(C)C)ncn2)C1 (stereo not drawn)	9.25
CC[C@H](Cn1ncc2ccccc2c1=O)NC(=O)c1cnc(C)cn1	5.98
CC(=O)N1CCCC1c1nc(N(C)C)ncc1-c1ccccc1 (stereo not drawn)	6.12
CCn1ccc2ccnc(CC3CN(C(=O)c4cnco4)C3)c21	-6.61
CN(C)c1nccc(C2CN(C(=O)CO)C2)n1	-10.6
CC(=O)N1CCC(Cc2cnc(-c3c(C)n[nH]c3C)cn2)CC1	-21.7

Structure (SMILES)	cytotoxicity at 10 µM [%]
Cc1noc(C)c1-c1cncc(C2CCCN2Cc2ncccc2F)n1 (stereo not drawn)	7.84
O=C(COc1cccc(F)c1)N1CCCCC1c1ccn2ccnc2n1 (stereo not drawn)	-6.11
CNC(=O)C1(c2cnccn2)CCCN1C(=O)c1cccc(F)c1 (stereo not drawn)	-29.6
O=c1[nH]c2ncccc2n1C1CCCCC1	3.16
O=C(CCNc1ccc(Cl)cn1)NCc1ccncc1	-2.31
CCn1c(C)cc(C(=O)Nc2ccccc2CN(C)C(C)=O)c1C	-1.03
CN(C)CCOc1ccccc1N1CCN(C(=O)c2ccoc2)CC1	24.8
CCNC(=O)Nc1cccc(F)c1C(=O)NC1CCCC1	5.69
O=C(Cc1ccc(F)cc1)NCc1ccc(C(=O)O)o1	-8.06
COCCN1CC(C(=O)N(C)Cc2ccc(Cl)s2)CC1=O (stereo not drawn)	8.69
COC(=O)C(NC(=O)c1ccc(NC2CC2)nc1)c1ccccc1 (stereo not drawn)	-9.88
COC1CCN(C(=O)c2ccc3ncsc3c2)CC1	-10.3
NC(=O)CS(=O)(=O)Cc1ccc(F)cc1	-3.71
COc1ccc(CN(C(=O)C2CCOCC2)c2ccncc2)cc1	8.5
Cn1cnnc1CNC(=O)CCCOc1ccccc1Cl	3.28
COc1ccc(OC)c(CN2CCN(Cc3cscn3)CC2)c1	-7.15
CNC(=O)c1cc(NC(=O)Nc2cnn(CC(C)C)c2)ccc1F	-3.79
NC(=O)NC1CCN(Cc2ccc(Br)c(F)c2)CC1	-1.57
O=S(=O)(NCCc1cn2ccccc2n1)N1CCOCC1	-3.98
COc1ccc(CCNC(=O)c2ccc(=O)n(C)c2)c(Cl)c1	-10.3
CC(C)n1ccc(C(=O)OCC2CC(=O)N(Cc3ccccc3)C2)n1 (stereo not drawn)	0.379
CN(C)c1cc2c(nn1)CCN(C(=O)c1cc3c(s1)CCC3)C2	-6.97
CCS(=O)(=O)CC(=O)N1CCCC(c2noc(C(C)C)n2)C1 (stereo not drawn)	-4.78

Structure (SMILES)	cytotoxicity at 10 µM [%]
CCOc1ccc(Cl)cc1CCNC(=O)N1CCCC(CO)C1 (stereo not drawn)	5.46
CC(CC(=O)N1CCC(c2nnc3n2CCC3)CC1)n1cccc1 (stereo not drawn)	8.11
CN(C)CCNC(=O)Cc1cccc(I)c1	-3.23
Cc1cc(C(=O)NCC(c2ccccc2Cl)N2CCOCC2)on1 (stereo not drawn)	2.62
Cc1nn(C)c(C)c1CC(=O)NCc1cccnc1N1CCOCC1	-139
CCOc1ccc(NC(C)C(=O)NCCc2cccs2)cc1CO (stereo not drawn)	-6.79
CN(C)C(=O)C1CCCN1c1ccnc2ccsc12 (stereo not drawn)	-16.8
CN(CC1CC1)C(=O)CN1CCCC1c1cnn(C)c1 (stereo not drawn)	2.01
Cc1noc(CCNS(=O)(=O)N2CCCC2c2ccc(C)o2)n1 (stereo not drawn)	-10
O=C(CN1CCc2[nH]c3ccccc3c2C1)NCc1ccco1	-3.04
COc1ccc(CNCCc2ccn(-c3ccccc3)n2)cc1O	-0.13
Cn1ncnc1CNc1ccccc1C(=O)NC(C)(C)C	3.9
Cc1cc(C2CCCN(CCC(=O)N3CCc4ccccc43)C2)n[nH]1 (stereo not drawn)	-7.9
CC(=O)c1ccc(Cl)c(Cl)c1OCC(=O)NC(N)=O	7.49
Cn1cc(CNc2cnn(CCO)c2)c(-c2ccncc2)n1	1.56
CC(Nc1cccc(Oc2ccc(C#N)cn2)c1)C(=O)NC1CC1 (stereo not drawn)	12.8
Cc1cc(CNC(=O)c2ccc(F)c(COCC3CC3)c2)no1	-0.429
CNC(=O)CN1CCC(NC(=O)Cc2ccccc2OC(C)C)CC1	-2.14
O=C(NCCc1csc(N2CCCC2)n1)N(C1CCCC1)C1CC1	10.8
O=C(COc1cccc2c1CCC2=O)NCc1ccccc1F	-5.33
COCC(=O)NCC[C@H]1CC(C)(C)Oc2ccc(OC)cc21	-5.36
O=C(CSCC1CC1)N1CCC2(CCCN(C3CCOCC3)C2=O)C1 (stereo not drawn)	-127
CCSc1ncc(CN(Cc2cnn(C)c2)CC(C)C)cn1	-7.53

Structure (SMILES)	cytotoxicity at 10 µM [%]
CS(=O)(=O)NCc1cc2n(n1)CCCN(Cc1ccc(Cl)s1)C2	2.81
COCCn1c(CN2CCCO2)cnc1S(=O)(=O)CC1CCCCC1	-8.62
CCc1csc(CCNC(=O)CC2CCN(C(C)C)CC2)n1	6.62
Cc1cc(C(=O)N2CC[C@@]3(O)CCN(C(=O)N4CCCC4)C[C@H]3C2)no1	-6.74
CCN(C)S(=O)(=O)NCC1CCCN(Cc2ccccc2F)C1 (stereo not drawn)	-1.22
CN1CCC(C)(CN(C)C(=O)c2ccc(CCC(C)(C)O)cc2)C1 (stereo not drawn)	-11.2
CN1CCC2(CC1)CCN(C(=O)c1onc3ccccc13)C2	-9.14
COc1ccc(-c2ccc(C(=O)N3CCOCC3CC(=O)O)o2)cc1 (stereo not drawn)	1.79
CCc1cc(C(=O)N2CC[C@@H](c3ccc4ccccc4c3)[C@H](O)C2)[nH]n1	3.46
CC(C)SCCNC(=O)c1cccc2ccnn12	-51.6
CN1CC2(CCCN(Cc3ccccc3OCC(=O)O)C2)OC1=O (stereo not drawn)	-6.64
COc1cccc(OCC2CCCN(Cc3ccncc3)C2)c1 (stereo not drawn)	-7.66
CSCc1noc(CN2CC(Cc3ccccc3)CC2=O)n1 (stereo not drawn)	-0.404
COc1cccc(C(=O)N2CCC3(CCC(=O)N(C(C)C)C3)CC2)c1C	-3.21
CSCCCN1CCN(c2ccc(Cl)cn2)CC1	-5.52
CC[C@H](C)[C@@H](CO)NC(C)Cc1ccccc1F (stereo partly drawn)	-7.36
Cc1cccc(CN2CCc3c(nc(N4CCC(C)CC4)[nH]c3=O)C2)n1	-1.75
CC(=O)N1CCN(Cc2ccc(OCc3nccn3C)cc2)CC1	-2.68
Cn1cnnc1C1CCCN(C(=O)NCc2ccccn2)C1 (stereo not drawn)	2.83
O=C(NCCn1ccnc1)c1ccn(-c2ccccc2)n1	0.449
CCOCC1CCCN(C(=O)NCc2ccc(-c3ccn[nH]3)cc2)C1 (stereo not drawn)	-3.25
CSC(C)C(=O)N1CCCN(c2ncccc2C#N)CC1 (stereo not drawn)	-1.2
Cc1ncc2c(n1)CN(CC(=O)Nc1nccs1)CC2	-0.586

Structure (SMILES)	cytotoxicity at 10 µM [%]
O=C(c1csc(C2CC2)n1)N1CCCC1Cn1cccn1 (stereo not drawn)	-5.53
CCNc1cc2c(nn1)CCN(C(=O)CCc1c(C)noc1C)C2	-2.47
Cc1nnc(NCc2ccccc2F)c(C#N)c1C	-9.71
Cc1ncncc1C(=O)N1CCCC1c1c(C)nn(C)c1Cl (stereo not drawn)	-12.2
CC(C)C(C)NC(=O)Nc1ccc(F)c(C(N)=O)c1 (stereo not drawn)	-6.54
CCc1nc(CN2CCCC(NCc3nnc(C4CC4)n3C)C2)no1 (stereo not drawn)	-2.97
O=C(Nc1ccccc1OCC1CCCCO1)c1ccc(O)nc1 (stereo not drawn)	5.41
CCCOCC(=O)N1CCCN(Cc2csc(CC)n2)CC1	3.78
Cc1nc(CN(C)C2CCN(CC(=O)NC3CCOCC3)C2)no1 (stereo not drawn)	-7.15
CC(C(=O)NCc1ccnc(N2CCCC2)c1)n1cncn1 (stereo not drawn)	-3.43
O=C(c1cccc2[nH]ncc12)N1CCCC1c1noc(C2CC2)n1 (stereo not drawn)	-2.91
CCCc1ccc(OCCNCc2ccco2)c(OC)c1	-2.04
CN1CCN(Cc2ccncc2)C(=O)C12CCN(Cc1ccsc1)CC2	3.03
CCOCC1CN(C(=O)c2ccncn2)Cc2cnn(C)c21 (stereo not drawn)	-143
CC(C)CN1CC[C@@H]2[C@@H]1CCN2S(=O)(=O)c1cccs1	2.61
O=C(c1ccco1)N1C[C@H]2CCCN(Cc3nccs3)[C@H]2C1	2.32
CC(C)c1nn(C)c(Cl)c1CNCc1ccc2c(c1)OCCO2	-1.64
O=C(CC1CC1)NC[C@]12COC[C@H]1CN(c1ncc(F)cn1)C2	-141
Fc1cnc(N2CCCC3(CN(Cc4ccncc4)CCO3)C2)nc1 (stereo not drawn)	3.34
Cc1n[nH]cc1CNCC(O)c1ccc(F)c(F)c1 (stereo not drawn)	6.8
O=C(NCCc1ccccc1)C1CCC(Cn2cnnn2)CC1 (stereo not drawn)	2.01
